Measured values published in ChEMBL document CHEMBL5346884, “Discovery, synthesis and mechanism study of 2,3,5-substituted [1,2,4]-thiadiazoles as covalent inhibitors targeting 3C-Like protease of SARS-CoV-2” (Eur J Med Chem, 2023).

Tests used:
[1] = target: T1, Replicase polyprotein 1ab (Severe acute respiratory syndrome coronavirus 2, UniProt P0DTD1); assay: Inhibition of full-length recombinant SARS-CoV-2 3CL protease expressed in Escherichia coli BL21 (DE3) cells using fluorogenic MCA-AVLQSGFR-Lys (Dnp)-Lys-NH2 substrate preincubated for 10 mins followed by substrate addition measured for 3.5 mins by FRET assay
[2] = test system: SARS-CoV-2; assay: Antiviral activity against SARS-CoV-2 infected in African green monkey Vero E6 cells assessed as reduction in viral replication incubated for 24 hrs by qRT-PCR analysis; type: functional, organism-based; conditions: Severe acute respiratory syndrome coronavirus 2, Vero C1008, 24 h
[3] = test system: Vero C1008; assay: Cytotoxicity against African green monkey Vero E6 cells incubated for 24 hrs by WST-8 assay; type: toxicity, cell-based; conditions: chlorocebus sabaeus, vero c1008, 24 h
Procedure, shortened: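 Vero E6 cells grown in DMEM with 10% FBS at 37 °C, 5% CO₂. Compounds tested as 2-fold dilutions, 9 concentrations, in DMEM with 2% FBS, triplicate per concentration, for 24 h. WST-8 added and absorbance read at 450 nm after 0.5–1 h. Viability expressed relative to DMSO control.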

[4] = target: Chymotrypsin (Homo sapiens, UniProt Q99895+P17538+P40313+Q6GPI1); assay: Inhibition of chymotrypsin (unknown origin) using N-succinyl-AAPF-AMC as substrate preincubated for 10 mins followed by substrate addition measured for 10 mins by fluorescence based assay; type: protein assay
Procedure, shortened: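 Chymotrypsin at 5 nM final with serially diluted compound in PBS pH 7.4, incubated 10 min. N-succinyl-AAPF-AMC added at 10 μM final. Fluorescence (ex 380/em 460 nm) read every 1 min for 10 min. Rates relative to DMSO.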

[5] = target: Procathepsin L (Homo sapiens, UniProt P07711); assay: Inhibition of human Cathepsin L using Z-VVR-AMC as substrate measured for 10 mins by fluorescence based assay
[6] = target: T1, Replicase polyprotein 1ab; assay: Inhibition of SARS-CoV-2 PLpro using RLRGG-AMC substrate preincubated for 30 mins followed by substrate addition measured for 5 mins by fluorescence based assay
Procedure, shortened: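 PLpro at 50 nM with serially diluted compound in 50 mM HEPES pH 7.5, 0.1 mg/mL BSA, incubated 30 min. RLRGG-AMC added to 20 μM final. Fluorescence (ex 360/em 460 nm) read every 1 min for 5 min. Rates compared with DMSO control.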

[7] = target: Cathepsin B (Homo sapiens, UniProt P07858); assay: Inhibition of human Cathepsin B using Z-RR-AMC as substrate preincubated for 30 mins followed by substrate addition measured for 10 mins by FRET assay
Procedure, shortened: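 Cathepsin B (0.25 units) with compound in 20 mM sodium acetate pH 5.5, 1 mM EDTA, 2 mM DTT, incubated 30 min at ambient temperature. Z-RR-AMC added at 1 μM final. Fluorescence (ex 340/em 440 nm) read every 1 min for 10 min. Rates relative to DMSO.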

[8] = target: T1, Replicase polyprotein 1ab; assay: Inhibition of full-length recombinant SARS-CoV-2 3CL protease expressed in Escherichia coli BL21 (DE3) cells using fluorogenic MCA-AVLQSGFR-Lys (Dnp)-Lys-NH2 substrate preincubated for 10 mins followed by substrate addition measured after 10 mins by FRET assay
[9] = target: Replicase polyprotein 1ab (Severe acute respiratory syndrome coronavirus 2) (UniProt P0DTD1); assay: Binding affinity to full-length recombinant SARS-CoV-2 3CL protease expressed in Escherichia coli BL21 (DE3) cells assessed as Gibbs free energy change by MM-GBSA method
[10] = target: T1, Replicase polyprotein 1ab; assay: Inhibition of full-length recombinant SARS-CoV-2 3CL protease expressed in Escherichia coli BL21 (DE3) cells using fluorogenic MCA-AVLQSGFR-Lys (Dnp)-Lys-NH2 substrate preincubated for 10 mins followed by substrate addition measured after 20 mins by FRET assay
[11] = target: T1, Replicase polyprotein 1ab; assay: Inhibition of full-length recombinant SARS-CoV-2 3CL protease expressed in Escherichia coli BL21 (DE3) cells using fluorogenic MCA-AVLQSGFR-Lys (Dnp)-Lys-NH2 substrate preincubated for 10 mins followed by substrate addition measured immediately by FRET assay
Procedure, shortened: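 FRET assay: 50 nM protease (final) in 50 mM Tris–HCl pH 7.3, 1 mM EDTA, with serially diluted compound. Compound–enzyme preincubation was 10 min in the standard assay, and 0, 5, 10 or 20 min in the time-dependence test. Substrate added at 10 μM final. Fluorescence (ex 320/em 405 nm) read every 35 s for 3.5 min. Initial rates normalised to DMSO control.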

[12] = target: T1, Replicase polyprotein 1ab; assay: Binding affinity to CM5 chip-immobilised full-length recombinant SARS-CoV-2 3CL protease expressed in Escherichia coli BL21 (DE3) cells assessed as dissociation constant by SPR analysis
Procedure, shortened: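 SPR at 25 °C in HBS-EP (10 mM HEPES pH 7.4, 150 mM NaCl, 3.0 mM EDTA, 0.05% Tween-20) with 5% DMSO. Protease immobilised at 8000–10000 RU. Compounds were run as an eight-concentration series, with 240 s association and 200 s dissociation. Surface washed with 50% DMSO each cycle.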

[13] = target: T1, Replicase polyprotein 1ab; assay: Inhibition of full-length recombinant SARS-CoV-2 3CL protease expressed in Escherichia coli BL21 (DE3) cells using fluorogenic MCA-AVLQSGFR-Lys (Dnp)-Lys-NH2 substrate preincubated for 10 mins followed by substrate addition measured after 5 mins by FRET assay

Chain of Procathepsin L (P07711 whole entry): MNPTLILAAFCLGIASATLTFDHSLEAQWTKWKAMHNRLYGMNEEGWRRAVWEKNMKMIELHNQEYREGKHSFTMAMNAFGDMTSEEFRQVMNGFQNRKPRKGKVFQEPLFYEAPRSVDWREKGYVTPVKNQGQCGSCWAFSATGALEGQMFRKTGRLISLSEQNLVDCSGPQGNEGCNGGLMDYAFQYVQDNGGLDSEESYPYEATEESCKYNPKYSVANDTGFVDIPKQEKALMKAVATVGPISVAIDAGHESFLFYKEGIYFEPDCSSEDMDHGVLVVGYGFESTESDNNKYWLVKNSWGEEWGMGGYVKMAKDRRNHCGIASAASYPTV

FC1(F)CC(/N=c2\nc(-c3ccccc3)n(-c3ccccc3)s2)C1
IC50 [1]: 323 nM

C/N=c1\nc(-c2ccccc2)n(-c2ccc(F)cc2)s1
IC50 [1]: 124 nM

C/N=c1\nc(-c2ccc(Cl)cc2)n(-c2ccccc2)s1
IC50 [1]: 136 nM

C/N=c1\nc(-c2ccc(OC)cc2)n(-c2cc(F)c(F)c(F)c2)s1
IC50 [1]: 582 nM
EC50 [2]: 9340 nM
CC50 [3]: > 100000 nM

C/N=c1\nc(-c2ccc(F)cc2)n(-c2ccccc2)s1
IC50 [1]: 118 nM
EC50 [2]: 7250 nM
CC50 [3]: > 100000 nM
IC50 [4]: > 100000 nM
IC50 [5]: > 100000 nM
IC50 [6]: 448 nM
IC50 [7]: > 50000 nM

c1ccc(-c2n/c(=N\C3CC3)sn2-c2ccccc2)cc1
IC50 [1]: 143 nM

CCOc1ccc(-c2n/c(=N\C)sn2-c2ccc(F)cc2)cc1
IC50 [1]: 462 nM
EC50 [2]: 14800 nM
CC50 [3]: > 100000 nM

C/N=c1\nc(-c2ccc(OC)cc2)n(-c2ccc(F)cc2)s1
IC50 [1]: 373 nM

C/N=c1\nc(-c2ccccc2)n(-c2ccccc2)s1
IC50 [8]: 206 nM
IC50 [1]: 193 nM
deltaG [9]: -13.9 kcal/mol
IC50 [10]: 191 nM
IC50 [11]: 409 nM
Kd [12]: 798 nM
IC50 [4]: > 100000 nM
IC50 [5]: > 100000 nM
IC50 [6]: 655 nM
IC50 [13]: 302 nM
IC50 [7]: > 50000 nM

C/N=c1\nc(-c2ccc(OC)cc2)n(-c2ccccc2)s1
IC50 [1]: 165 nM

CN=C(S)N=C(Nc1ccccc1)c1ccccc1
IC50 [1]: 40000 nM
deltaG [9]: -11.4 kcal/mol
